For experiment [1], the target named is Glutamate NMDA receptor (Rattus norvegicus) (UniProt P35439+Q00959+Q00960+Q00961+Q62645+Q8VHN2+Q9R1M7). The experiment can be described thus: Inhibition of N-methyl-D-aspartate glutamate receptor was measured in oocytes expressing cloned rat brain receptor subunits (NR1A/2C). It is filed as cell-based. Particulars: Oocyte. An outline of the steps:
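Xenopus oocytes expressing cloned rat NR1A/2C subunits, voltage-clamped at -70 mV. Currents were evoked by 1 μM glycine plus 100 μM glutamate. The apparent dissociation constant (Kb) was calculated from current inhibition assuming simple competitive antagonism, and reported with 95% confidence intervals adjusted to the linear scale.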

Experiment [2] deals with Glutamate receptor ionotropic, AMPA (Rattus norvegicus) (UniProt P19491+P19492+P19493+P19490). Description: Inhibition of Ionotropic glutamate receptor AMPA-preferring non-NMDA receptors was measured in oocytes expressing rat brain poly(A)+ RNA isolated from the cerebral cortex. It is filed as cell-based. The conditions noted are these: Oocyte.
Experiment [3] can be described thus: Selectivity index measured as the kb ratio of AMPA to that of NMDA. An outline of the steps:
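Steady-state selectivity index: Kb at AMPA receptors (rat cortex poly(A)+ RNA oocytes, 10 μM AMPA) divided by Kb at NR1A/2C NMDA receptors (1 μM glycine, 100 μM glutamate), both from oocyte current inhibition at -70 mV.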

Experiment [4] concerns the target Glutamate receptor ionotropic, NMDA 1 (Rattus norvegicus, UniProt P35439). Description: Antagonism of N-methyl-D-aspartate glutamate receptor 1 sites using [3H]DCKA as a radioligand.

For `CC1Cc2[nH]c(=O)c(=O)cc(O)c2CC1C` (stereo unspecified), the values for the Kb in experiment [1] and in experiment [2] were 120 nM and 5300 nM, respectively. In addition, the Selectivity index in experiment [3] is 44.
On the same counts, the results for `O=c1cc(O)c2c([nH]c1=O)CCCC2` are 740 nM, 23000 nM and 31.
Taken in the same sequence, the figures for `CC1c2c(O)cc(=O)c(=O)[nH]c2C[C@H](Cl)[C@H]1Cl` (stereo partly specified) were 4.1 nM, 510 nM and 120.
For the compound `O=c1cc(O)c2c([nH]c1=O)C1CCC2C1` (stereo unspecified), the Kb in experiment [1] is 2800 nM. For the same compound, the Selectivity index in experiment [3] came out at 75.
For `CCC1c2c(O)cc(=O)c(=O)[nH]c2C[C@H](Cl)[C@H]1Cl` (stereo partly specified), the results for the Kb in experiment [1] and in experiment [2] were 2.8 nM and 720 nM, respectively. In experiment [3], the Selectivity index was 260.
By IC50 is commonly meant the point on the concentration scale where inhibition reaches its midpoint. Higher therefore signals lower potency. `O=c1cc(O)c2c([nH]c1=O)C[C@H](Cl)[C@@H](Cl)C2`: the Kb in experiment [1] was 42 nM; in experiment [2], 780 nM. Besides, the IC50 in experiment [4] was 130 nM. The Selectivity index in experiment [3] was found to be 19.
As for `O=c1cc(O)c2c([nH]c1=O)C1CCC2CC1`, the Kb was determined as 260 nM in experiment [1] and 79000 nM in experiment [2]. The Selectivity index in experiment [3] worked out at 300.
